From ChEMBL document CHEMBL1144285, “Pyrrolidinohydroquinazolines--a novel class of CCR3 modulators” (Bioorg Med Chem Lett, 2005)

The compounds below were run against T1, C-C chemokine receptor type 3 (Homo sapiens, UniProt P51677) (assay: Binding affinity measured for human C-C chemokine receptor type 3 expressed on human K562 cell membrane).
T1 sequence (P51677 whole entry): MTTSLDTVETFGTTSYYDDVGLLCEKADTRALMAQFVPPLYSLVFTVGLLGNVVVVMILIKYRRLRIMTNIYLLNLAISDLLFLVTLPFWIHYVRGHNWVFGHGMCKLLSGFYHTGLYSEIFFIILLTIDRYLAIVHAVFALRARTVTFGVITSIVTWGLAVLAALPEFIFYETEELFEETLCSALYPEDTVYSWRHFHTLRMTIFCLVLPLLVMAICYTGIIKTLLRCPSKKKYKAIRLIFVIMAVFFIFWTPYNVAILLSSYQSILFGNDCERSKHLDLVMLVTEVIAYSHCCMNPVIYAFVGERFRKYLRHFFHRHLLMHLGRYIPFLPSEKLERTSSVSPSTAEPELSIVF
Type: cell membranes
Procedure, shortened: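 Membranes from K562 cells transfected with human CCR3 (disrupted by nitrogen decompression, spun 40,000g, 4 °C, 1 h), 0.5–5 µg protein/well. SPA with WGA-coated PVT beads and 125I-rh eotaxin-1. Compounds added as DMSO dilutions, incubated 2 h. Buffer: 25 mM HEPES, 25 mM MgCl2, 1 mM CaCl2, 0.1% BSA. Unlabelled rh eotaxin defined nonspecific binding. Ki obtained by iterative mass-action fitting.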

First: CCc1ccccc1/C=C1\CCn2c1nc1ccccc1c2=N
Second: N=c1c2ccccc2nc2n1CC/C2=C\c1ccccc1I
The Ki of the first is 4.7-fold higher: 360 nM for the first, 76 nM for the second.

Going from `Fc1ccc(/C=C2\CCN3Cc4ccccc4N=C23)c(Cl)c1` to `Clc1ccc(/C=C2\CCN3Cc4ccccc4N=C23)c(Cl)c1`, the Ki rises from 930 nM to 1700 nM (1.8-fold). The first binds more tightly here.

Going from `CCC1C/C(=C\c2ccccc2Cl)C2=Nc3ccccc3CN21` (stereo unspecified) to `CCCCC1C/C(=C\c2ccccc2Br)C2=Nc3ccccc3CN21` (stereo unspecified), the Ki rises from 140 nM to 250 nM (1.8-fold). The first binds more tightly here.

First: Clc1ccc(/C=C2\CCN3Cc4ccccc4N=C23)cc1Cl
Second: Clc1cccc(Cl)c1/C=C1\CCN2Cc3ccccc3N=C12
The Ki of the first is 2.5-fold lower: 720 nM for the first, 1800 nM for the second.

`N=c1c2c3c(sc2nc2n1CC/C2=C\c1ccccc1Br)CCCC3` and `Cc1sc2nc3n(c(=N)c2c1C)CC/C3=C\c1ccccc1Br` are within 1.5-fold of each other in Ki: 350 nM for the first, 260 nM for the second.

Going from `N#C/N=c1/c2ccccc2nc2n1CC/C2=C\c1ccccc1Br` to `C/N=c1/c2ccccc2nc2n1CC/C2=C\c1ccccc1Br`, the Ki falls from 6100 nM to 310 nM (20-fold). The second binds more tightly here.

Going from `FC(F)(F)c1ccccc1/C=C1\CCN2Cc3ccccc3N=C12` to `FC(F)(F)Oc1ccccc1/C=C1\CCN2Cc3ccccc3N=C12`, the Ki rises from 1600 nM to 3200 nM (2-fold).

Compared with `C(=C1/CCN2Cc3ccccc3N=C12)/c1ccccc1-c1ccccc1`, `Clc1ccccc1/C=C1\CCN2Cc3ccccc3N=C12` is 26-fold lower in Ki: 2900 nM for the first, 110 nM for the second. The second binds more tightly here.

Compared with `CCOc1ccccc1/C=C1\CCN2Cc3ccccc3N=C12`, `CCc1ccccc1/C=C1\CCN2Cc3ccccc3N=C12` is 3.2-fold lower in Ki: 4500 nM for the first, 1400 nM for the second. The second binds more tightly here.

Going from `Brc1ccccc1/C=C1\CCN2Cc3ccccc3N=C12` to `Fc1ccccc1/C=C1\CCN2Cc3ccccc3N=C12`, the Ki rises from 90 nM to 1400 nM (16-fold).

Going from `Cc1oc2nc3n(c(=N)c2c1C)CC/C3=C\c1ccccc1Br` to `CC(C)(C)c1csc2nc3n(c(=N)c12)CC/C3=C\c1ccccc1Br`, the Ki rises from 270 nM to 1200 nM (4.4-fold). The first binds more tightly here.

Compared with `COc1ccc(/C=C2\CCn3c2nc2ccccc2c3=N)cc1`, `N=c1c2ccccc2nc2n1CC/C2=C\c1ccccc1Br` is 140-fold lower in Ki: 3900 nM for the first, 28 nM for the second. The second binds more tightly here.

Going from `N=c1c2c(C3CC3)csc2nc2n1CC/C2=C\c1ccccc1Br` to `N=c1c2ccsc2nc2n1CC/C2=C\c1ccccc1Br`, the Ki falls from 290 nM to 28 nM (10-fold). The second binds more tightly here.

`N=c1c2nc[nH]c2nc2n1CC/C2=C\c1ccccc1Br` and `N=c1c2cccnc2nc2n1CC/C2=C\c1ccccc1Br` are within 1.5-fold of each other in Ki: 830 nM for the first, 820 nM for the second.

Compared with `N=c1c2ccccc2nc2n1CC/C2=C\c1ccccc1Cl`, `CN(C)c1ccc(/C=C2\CCN3Cc4ccccc4N=C23)c(Cl)c1` is 40-fold higher in Ki: 35 nM for the first, 1400 nM for the second.

With `Fc1ccc(C2C/C(=C\c3ccccc3Br)C3=Nc4ccccc4CN32)cc1` (stereo unspecified) the Ki was 7900 nM.
